# Test results: ChEMBL document CHEMBL4689842, “EUbOPEN Chemogenomics Library wave 1” (2021)
# Tested on: U2OS
# Assay: Multiplex assay against U2OS
# Type: toxicity, cell-based
# Settings: human
# Method in brief: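 Imaging took place on a CQ1 microscope at 37°C and 5% CO2 once compound had been added to live cells stained at seeding with Hoechst33342, BioTracker Green Microtubule Cytoskeleton Dye, MitoTracker Red and Annexin V Alexa Fluor 680. CellPathfinder machine-learning gating classed cells as Hoechst high-intensity objects or normal cells, classed normal cells as having healthy, pyknosed or fragmented nuclei, and classed pyknosed cells as mitotic or apoptotic. Tubulin, mitochondrial-mass and membrane-permeability phenotypes are per cents of the healthy-nucleus cells.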
# [1] = 12 h, 1 µM, compound concentration 1 uM, replicate 1
# [2] = 12 h, 1 µM, compound concentration 1 uM, replicate 2
# [3] = 12 h, 10 µM, compound concentration 10 uM, replicate 1
# [4] = 12 h, 10 µM, compound concentration 10 uM, replicate 2
# [5] = 24 h, 1 µM, compound concentration 1 uM, replicate 1
# [6] = 24 h, 1 µM, compound concentration 1 uM, replicate 2
# [7] = 24 h, 10 µM, compound concentration 10 uM, replicate 1
# [8] = 24 h, 10 µM, compound concentration 10 uM, replicate 2
# [9] = 48 h, 1 µM, compound concentration 1 uM, replicate 1
# [10] = 48 h, 1 µM, compound concentration 1 uM, replicate 2
# [11] = 48 h, 10 µM, compound concentration 10 uM, replicate 1
# [12] = 48 h, 10 µM, compound concentration 10 uM, replicate 2
structure (smiles),measurement,setting,value
Cl.Oc1ccc2c3c1O[C@H]1c4[nH]c5c(c4C[C@@]4(O)[C@@H](C2)N(CC2CC2)CC[C@]314)C[C@@]1(O)[C@H]2Cc3ccc(O)c4c3[C@@]1(CCN2CC1CC1)[C@H]5O4,Population Apoptotic (%),[1],38%
same,Population Fragmented Nuclei (%),[1],9%
same,Population Healthy Nuclei (%),[1],79%
same,Population Hoechst High Intensity Objects (%),[1],6%
same,Population Membrane Permeable-Phenotype (%),[1],9%
same,Population Mitochondria Different-Phenotype (%),[1],15%
same,Population Mitotic Cells (%),[1],61%
same,Population Normal (%),[1],93%
same,Population Tubulin-Different-Phenotype (%),[1],14%
same,Total Cell Count,[1],105
same,Population Apoptotic (%),[2],42%
same,Population Fragmented Nuclei (%),[2],3%
same,Population Healthy Nuclei (%),[2],86%
same,Population Hoechst High Intensity Objects (%),[2],9%
same,Population Membrane Permeable-Phenotype (%),[2],10%
same,Population Mitochondria Different-Phenotype (%),[2],19%
same,Population Mitotic Cells (%),[2],57%
same,Population Normal (%),[2],90%
same,Population Pyknosed Nuclei (%),[2],10%
same,Population Tubulin-Different-Phenotype (%),[2],17%
same,Total Cell Count,[2],97
same,Population Apoptotic (%),[3],57%
same,Population Fragmented Nuclei (%),[3],14%
same,Population Healthy Nuclei (%),[3],73%
same,Population Hoechst High Intensity Objects (%),[3],6%
same,Population Membrane Permeable-Phenotype (%),[3],6%
same,Population Mitochondria Different-Phenotype (%),[3],10%
same,Population Mitotic Cells (%),[3],42%
same,Population Normal (%),[3],93%
same,Population Pyknosed Nuclei (%),[3],12%
same,Population Tubulin-Different-Phenotype (%),[3],3%
same,Total Cell Count,[3],183
same,Population Apoptotic (%),[4],93%
same,Population Fragmented Nuclei (%),[4],12%
same,Population Healthy Nuclei (%),[4],48%
same,Population Hoechst High Intensity Objects (%),[4],7%
same,Population Membrane Permeable-Phenotype (%),[4],52%
same,Population Mitochondria Different-Phenotype (%),[4],26%
same,Population Mitotic Cells (%),[4],6%
same,Population Normal (%),[4],92%
same,Population Pyknosed Nuclei (%),[4],38%
same,Population Tubulin-Different-Phenotype (%),[4],89%
same,Total Cell Count,[4],73
same,Population Apoptotic (%),[5],30%
same,Population Fragmented Nuclei (%),[5],7%
same,Population Healthy Nuclei (%),[5],80%
same,Population Hoechst High Intensity Objects (%),[5],3%
same,Population Membrane Permeable-Phenotype (%),[5],6%
same,Population Mitochondria Different-Phenotype (%),[5],12%
same,Population Mitotic Cells (%),[5],69%
same,Population Normal (%),[5],96%
same,Population Pyknosed Nuclei (%),[5],11%
same,Population Tubulin-Different-Phenotype (%),[5],9%
same,Total Cell Count,[5],113
same,Population Apoptotic (%),[6],25%
same,Population Fragmented Nuclei (%),[6],3%
same,Population Healthy Nuclei (%),[6],91%
same,Population Hoechst High Intensity Objects (%),[6],4%
same,Population Membrane Permeable-Phenotype (%),[6],10%
same,Population Mitochondria Different-Phenotype (%),[6],13%
same,Population Mitotic Cells (%),[6],75%
same,Population Normal (%),[6],95%
same,Population Pyknosed Nuclei (%),[6],4%
same,Population Tubulin-Different-Phenotype (%),[6],18%
same,Total Cell Count,[6],94
same,Population Apoptotic (%),[7],55%
same,Population Fragmented Nuclei (%),[7],9%
same,Population Healthy Nuclei (%),[7],80%
same,Population Hoechst High Intensity Objects (%),[7],3%
same,Population Membrane Permeable-Phenotype (%),[7],3%
same,Population Mitochondria Different-Phenotype (%),[7],8%
same,Population Mitotic Cells (%),[7],45%
same,Population Normal (%),[7],96%
same,Population Pyknosed Nuclei (%),[7],10%
same,Population Tubulin-Different-Phenotype (%),[7],5%
same,Total Cell Count,[7],231
same,Population Apoptotic (%),[8],76%
same,Population Fragmented Nuclei (%),[8],13%
same,Population Healthy Nuclei (%),[8],58%
same,Population Hoechst High Intensity Objects (%),[8],13%
same,Population Membrane Permeable-Phenotype (%),[8],48%
same,Population Mitochondria Different-Phenotype (%),[8],33%
same,Population Mitotic Cells (%),[8],23%
same,Population Normal (%),[8],86%
same,Population Pyknosed Nuclei (%),[8],28%
same,Population Tubulin-Different-Phenotype (%),[8],77%
same,Total Cell Count,[8],91
same,Population Apoptotic (%),[9],22%
same,Population Fragmented Nuclei (%),[9],4%
same,Population Hoechst High Intensity Objects (%),[9],3%
same,Population Membrane Permeable-Phenotype (%),[9],2%
same,Population Mitochondria Different-Phenotype (%),[9],11%
same,Population Mitotic Cells (%),[9],77%
same,Population Normal (%),[9],96%
same,Population Pyknosed Nuclei (%),[9],8%
same,Population Tubulin-Different-Phenotype (%),[9],11%
same,Total Cell Count,[9],107
same,Population Apoptotic (%),[10],14%
same,Population Fragmented Nuclei (%),[10],6%
same,Population Healthy Nuclei (%),[10],87%
same,Population Hoechst High Intensity Objects (%),[10],4%
same,Population Membrane Permeable-Phenotype (%),[10],9%
same,Population Mitochondria Different-Phenotype (%),[10],16%
same,Population Mitotic Cells (%),[10],85%
same,Population Normal (%),[10],95%
same,Population Pyknosed Nuclei (%),[10],5%
same,Population Tubulin-Different-Phenotype (%),[10],14%
same,Total Cell Count,[10],96
same,Population Apoptotic (%),[11],47%
same,Population Fragmented Nuclei (%),[11],4%
same,Population Healthy Nuclei (%),[11],89%
same,Population Hoechst High Intensity Objects (%),[11],3%
same,Population Membrane Permeable-Phenotype (%),[11],1%
same,Population Mitochondria Different-Phenotype (%),[11],9%
same,Population Mitotic Cells (%),[11],52%
same,Population Normal (%),[11],96%
same,Population Pyknosed Nuclei (%),[11],6%
same,Population Tubulin-Different-Phenotype (%),[11],4%
same,Total Cell Count,[11],365
same,Population Apoptotic (%),[12],60%
same,Population Fragmented Nuclei (%),[12],11%
same,Population Healthy Nuclei (%),[12],73%
same,Population Hoechst High Intensity Objects (%),[12],8%
same,Population Membrane Permeable-Phenotype (%),[12],30%
same,Population Mitochondria Different-Phenotype (%),[12],34%
same,Population Mitotic Cells (%),[12],40%
same,Population Normal (%),[12],91%
same,Population Pyknosed Nuclei (%),[12],15%
same,Population Tubulin-Different-Phenotype (%),[12],84%
same,Total Cell Count,[12],129
